Compound activity deposited in PubChem BioAssay by Sanford-Burnham Center for Chemical Genomics.
SENP6 block: SENP6 protease inhibitors, primary screen, biochemical, luminescence, uHTS; Sentrin-specific protease 6 (Homo sapiens), Q9GZR1; Recombinant SENP6 catalytic domain, aminoluciferin luminescence; inhibition, % at 10 µM; 1.8% of 330,000 active;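 active = inhibition above about 50% at the single tested dose, limit read from the data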;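 note: plate controls were DMSO wells with enzyme for no effect and DMSO wells lacking enzyme for full effect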
SENP1 inh: human SENP1 catalytic domain inhibitors, primary screen, biochemical, FRET, uHTS; recombinant SENP1 catalytic domain, CyPet-SUMO1-YPet FRET cleavage; 0.21% of 360,000 active; inhibition, % at 10 µM;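 active = inhibition at least 30% at 10 µM, raw YFP signal under a set limit, fluorescence ratio 0.5 to 1.5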;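 note: 0% = enzyme with DMSO and 100% = no enzyme wells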
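Assay system – human recombinant His6-tagged SENP1 catalytic domain enzyme · Input – SENP1 enzyme, 20 pM final · Buffer or medium – Tris pH 8 buffer plus EDTA, NaCl, BME, BSA, NP40, catalase · Schedule – 50 min reaction at room temperature · Technique – FRET read of cyan and yellow fluorescence · Control set – no-enzyme wells low, DMSO-plus-enzyme wells high control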
SENP8 block-1: human SENP8 protease inhibitors, primary screen, biochemical, fluorescence, Nedd8 protein substrate, uHTS. recombinant SENP8. inhibition, % at 20 µM. 0.64% of 360,000 active; in the data active = inhibition mostly above about 40%, no sharp cut-off; inactive = mostly below about 27%
SENP7 inh: SENP7 protease inhibitors, primary screen, biochemical, luminescence, uHTS; 1.5% of 330,000 active; inhibition, % at 5 µM; AID 434973, 2010; recombinant SENP7, Z-RLRGG-aminoluciferin luminescence, 40 min; Sentrin-specific protease 7 (Homo sapiens), Q9BQF6;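 active = inhibition above about 50% at the single test dose, limit read from the data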;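 note: plate controls were DMSO with enzyme for no effect and no enzyme buffer wells for full effect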
Target sequence (Q9BQF6 706-1050 limits assumed): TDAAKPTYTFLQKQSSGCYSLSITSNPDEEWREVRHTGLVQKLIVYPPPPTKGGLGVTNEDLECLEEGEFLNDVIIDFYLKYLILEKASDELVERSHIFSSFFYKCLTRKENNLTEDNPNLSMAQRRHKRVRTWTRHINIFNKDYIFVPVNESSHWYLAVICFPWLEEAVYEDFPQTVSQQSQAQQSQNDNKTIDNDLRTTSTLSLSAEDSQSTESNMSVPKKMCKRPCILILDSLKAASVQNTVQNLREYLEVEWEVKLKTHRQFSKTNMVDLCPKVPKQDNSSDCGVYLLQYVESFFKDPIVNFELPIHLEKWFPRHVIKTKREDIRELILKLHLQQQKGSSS
SENP8 block-2: SENP8 protease inhibitors, primary screen, biochemical, luminescence | inhibition, % at 10 µM | AID 2540, 2010 | 1.2% of 330,000 active | Sentrin-specific protease 8 (Homo sapiens), Q96LD8 | purified SENP8, Z-RLRGG-aminoluciferin cleavage; in the data active = inhibition above about 50%
SENP8 inh conf: human SENP8 protease inhibitors, confirmation, biochemical, Nedd8 protein substrate, single concentration. shares compounds with SENP8 block-1. purified SENP8, Nedd8-AMC/pro-Nedd8 cleavage fluorescence, 30 min. inhibition, % at 25 µM. 15% of 1,400 active; in the data active = inhibition mostly above about 39%, no sharp cut-off; inactive = mostly below about 34%
Active calls of the source: *. Sampled rows, rich in hits. Any-hit rate of the full collection: about 2.5%.

`CC1(C)Cc2cccc(OCC(=O)OCC(=O)Nc3cccc(S(N)(=O)=O)c3)c2O1` gave SENP6 block -14.7, SENP1 inh 2.3, SENP8 block-1 40.5*, SENP7 inh 0.5, SENP8 block-2 -3.6 and SENP8 inh conf 7.5.
Cc1ncc(CO)c(CNc2ccc(-c3nc4ccccc4[nH]3)cc2)c1O was read as SENP6 block 22.3, SENP1 inh -1.8, SENP8 block-1 -244.5, SENP7 inh 21.9 and SENP8 block-2 14.7.
`CC(C)(C)c1cc(NC(=O)Nc2ccccc2)no1` gave SENP6 block 30.0, SENP1 inh 1.1, SENP8 block-1 22.6, SENP7 inh 7.4 and SENP8 block-2 12.8.
Screening CC(=O)CC1c2ccccc2C=C(c2ccsc2)N1c1ccc(-c2cccs2)cc1 (stereo not given) returned SENP1 inh -30.6 and SENP8 block-1 -400.7.
For COc1c(OC)c(O)c2c(=O)c(O)c(-c3ccccc3)oc2c1OC the results were SENP6 block -5.3, SENP1 inh 3.5, SENP8 block-1 41.7*, SENP7 inh 6.6, SENP8 block-2 6.8 and SENP8 inh conf 5.2.
`CNc1cccccc1=S` gave SENP6 block 3.1, SENP1 inh -13.2, SENP8 block-1 62.1*, SENP7 inh 6.7, SENP8 block-2 5.3 and SENP8 inh conf 10.1.
Screening CN(C)c1ccc(NC(=O)c2ccc(Cn3cc([N+](=O)[O-])cn3)cc2)cc1 returned SENP6 block -9.6, SENP1 inh 5.8, SENP8 block-1 43.6*, SENP7 inh 2.1, SENP8 block-2 7.2 and SENP8 inh conf 38.8.
O=C(OCc1ccc(Cl)c(Cl)c1)c1cnccn1 was read as SENP6 block 9.1, SENP1 inh 2.1, SENP8 block-1 44.7*, SENP7 inh 0.7, SENP8 block-2 -17.4 and SENP8 inh conf -9.0.
For N#Cc1c(/N=C/c2cc3ccccc3s2)sc2c1CCC2 the results were SENP6 block -24.2, SENP1 inh -23.8, SENP8 block-1 10.3, SENP7 inh -14.2 and SENP8 block-2 -17.3.
CCCS(=O)(=O)NC(=O)C1(C)CCCN(C(=O)c2cccc(C)c2C)C1 (stereo not given) was read as SENP1 inh 0.1 and SENP8 block-1 7.1.
For COc1cc(SC)ccc1C(=O)Nc1ccc(C)cc1 the results were SENP6 block -13.3, SENP1 inh 0.7, SENP8 block-1 7.1, SENP7 inh 7.1 and SENP8 block-2 2.3.
For COc1ccc(-c2nc(-c3ccncc3)no2)cc1OC the results were SENP6 block 27.5, SENP1 inh 0.0, SENP8 block-1 2.4, SENP7 inh 17.3 and SENP8 block-2 13.1.
For CC(=O)Nc1ccc(NC(=O)COc2cc(O)c3c(c2)OC(C)(C)CC3=O)cc1 the results were SENP6 block -8.1, SENP1 inh 0.2, SENP8 block-1 40.8*, SENP7 inh 5.2, SENP8 block-2 -7.9 and SENP8 inh conf 11.8.
Screening CCn1c(=O)c2c(nc(SCC(=O)NC3CCCC3)n2C)n(C)c1=O returned SENP6 block 1.9, SENP1 inh 3.5, SENP8 block-1 2.7, SENP7 inh 4.4 and SENP8 block-2 -1.6.
For O=C(O)C1SCCN1S(=O)(=O)c1ccc(N=NN2CCOCC2)cc1 (stereo not given) the results were SENP6 block 5.0, SENP1 inh -4.8, SENP8 block-1 15.8, SENP7 inh -5.7 and SENP8 block-2 -0.7.
For O=c1c(-c2ccc(O)cc2O)coc2cc(O)cc(O)c12 the results were SENP6 block 7.7, SENP1 inh 2.1, SENP8 block-1 54.8*, SENP7 inh -2.5, SENP8 block-2 3.8 and SENP8 inh conf 21.7.
CCNC(=O)O/N=C1\CCCCC1c1ccc([N+](=O)[O-])cc1[N+](=O)[O-] (stereo not given) was read as SENP6 block 14.8, SENP1 inh 5.2, SENP8 block-1 41.4*, SENP7 inh 2.8, SENP8 block-2 2.2 and SENP8 inh conf 48.4*.
